In PubChem BioAssay AID488947 (Sanford-Burnham Center for Chemical Genomics, 2010):
Active and inactive are the calls of the source.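 The calls were made as follows: active = compounds letting at most 1% of the green fluorescent tagged protein gather at the cell membrane; inactive = the rest.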

Biological target: G-protein coupled receptor 55 (Homo sapiens) (UniProt Q9Y2T6)
Test: GPR55 antagonists blocking PKCbII-GFP membrane recruitment, SAR follow-up, imaging, HEK293 (AID 488947)
Details: HEK293 GPR55 + PKCbetaII-GFP
Method in brief: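 System: Transfected HEK293 with GPR55 and PKCβII-GFP | Reagent: 10 µM AM251 | Times: Compound pre-incubation 15 min at 37 °C, then AM251 exposure 30 min | Buffer or medium: Serum-free MEM | Signal: Fluorescence imaging of GFP after 1% PFA fixation, scored by eye | Dosing: Four compound doses between 10 and 100 µM | Replicates: Duplicates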

Sequence of G-protein coupled receptor 55 (Homo sapiens) (Q9Y2T6 whole entry, looked up): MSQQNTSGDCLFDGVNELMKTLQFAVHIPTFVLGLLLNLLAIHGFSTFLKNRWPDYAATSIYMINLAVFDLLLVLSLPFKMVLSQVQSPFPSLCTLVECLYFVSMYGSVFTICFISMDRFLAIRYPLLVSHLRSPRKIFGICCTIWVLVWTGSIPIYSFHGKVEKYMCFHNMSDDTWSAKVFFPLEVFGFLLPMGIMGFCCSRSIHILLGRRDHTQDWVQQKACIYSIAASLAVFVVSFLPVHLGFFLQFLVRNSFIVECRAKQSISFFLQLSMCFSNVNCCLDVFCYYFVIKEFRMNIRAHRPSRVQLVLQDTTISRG

Row | outcome | SMILES
1 | active; + | Cc1nc(N2CCN(C(=O)c3ccco3)CC2)c2c3c(sc2n1)CCCC3
2 | active | Cc1cc(C)c2nc(-c3ccccn3)cc(C(=O)Nc3ccc(S(=O)(=O)Nc4onc(C)c4C)cc3)c2c1
3 | active | Cc1ccc(C2(C(=O)N3CCC(n4nc(-c5ccccc5)oc4=O)CC3)CC2)cc1
